Results from ChEMBL document CHEMBL3739379, “Anti-Candida activity and cytotoxicity of a large library of new N-substituted-1,3-thiazolidin-4-one derivatives” (Eur J Med Chem, 2016).
≈ marks a conversion by molar mass, not a printed value.

What was measured:
Staphylococcus aureus = assay: Antibacterial activity against Staphylococcus aureus after 18 to 22 hrs by broth microdilution method; assay type: functional
In short: (§1)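 Broth microdilution per NCCLS in Mueller-Hinton II broth; isolates subcultured for purity. Compounds dissolved in DMSO, serial dilutions 256 to 0.5 µg/mL; inoculum 10^5/mL. Controls: organism without compound, medium only. Incubation 18 to 22 h at 35 °C. MIC is the lowest concentration giving complete growth inhibition, read by unaided eye.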

Staphylococcus warneri = assay: Antibacterial activity against Staphylococcus warneri after 18 to 22 hrs by broth microdilution method; assay type: functional; in short: as §1
Enterococcus faecalis = assay: Antibacterial activity against […] faecalis after 18 to 22 hrs by broth microdilution method; assay type: functional; in short: as §1
[1] = tested on: Staphylococcus haemolyticus; assay: Antibacterial activity against Staphylococcus haemolyticus after 18 to 22 hrs by broth microdilution method; assay type: functional; in short: as §1
Escherichia coli = assay: Antibacterial activity against Escherichia coli at after 18 to 22 hrs by broth microdilution method; assay type: functional; in short: as §1
Proteus mirabilis = assay: Antibacterial activity against Proteus mirabilis after 18 to 22 hrs by broth microdilution method; assay type: functional; in short: as §1
Enterobacter sp. = assay: Antibacterial activity against Enterobacter sp. after 18 to 22 hrs by broth microdilution method; assay type: functional; in short: as §1
Klebsiella oxytoca = assay: Antibacterial activity against Klebsiella oxytoca after 18 to 22 hrs by broth microdilution method; assay type: functional; in short: as §1
Candida albicans = assay: Antifungal activity against Candida albicans clinical isolate after 24 hrs by sabouraud dextrose broth based microdilution method; assay type: functional
In short: (§2)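 Clinical isolates identified by conventional methods and subcultured for purity. Broth microdilution per NCCLS in Sabouraud dextrose broth; compounds dissolved in DMSO and serially diluted; inoculum 10^3/mL. Controls: fungi without compound, medium only. Incubated 24 h at 37 °C. MIC is the lowest concentration with complete growth inhibition by unaided eye. Values are geometric means over isolates per species.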

Nakaseomyces glabratus = assay: Antifungal activity against Candida glabrata clinical isolate after 24 hrs by sabouraud dextrose broth based microdilution method; assay type: functional; in short: as §2
Candida tropicalis = assay: Antifungal activity against Candida tropicalis clinical isolate after 24 hrs by sabouraud dextrose broth based microdilution method; assay type: functional; in short: as §2
Pichia kudriavzevii = assay: Antifungal activity against Candida krusei clinical isolate after 24 hrs by sabouraud dextrose broth based microdilution method; assay type: functional; in short: as §2
Candida parapsilosis = assay: Antifungal activity against Candida parapsilosis clinical isolate after 24 hrs by sabouraud dextrose broth based microdilution method; assay type: functional; conditions: Lodderomyces parapsilosis; in short: as §2
[Candida] sake = Antifungal activity against Candida sake clinical isolate after 24 hrs by sabouraud dextrose broth based microdilution method; assay type: functional; conditions: Fermentozyma sake; in short: as §2
[2] = Cytotoxicity against human Hep2 cells assessed as cell survival at 100 ug/ml after 24 hrs by trypan blue exclusion test (reference value: 87 to 94%); assay type: cell-based, HEp-2; conditions: read-out: Survival
[3] = Cytotoxicity against human Hep2 cells assessed as cell survival at 50 ug/ml after 24 hrs by trypan blue exclusion test (reference value: 87 to 94%); assay type: cell-based, HEp-2; conditions: read-out: Survival
[4] = Cytotoxicity against human Hep2 cells assessed as cell survival at 5 ug/ml after 24 hrs by trypan blue exclusion test (reference value: 87 to 94%); assay type: cell-based, HEp-2; conditions: read-out: Survival
[5] = Cytotoxicity against human Hep2 cells assessed as cell survival at 0.5 ug/ml after 24 hrs by trypan blue exclusion test (reference value: 87 to 94%); assay type: cell-based, HEp-2; conditions: read-out: Survival
[6] = Cytotoxicity against human Hep2 cells assessed as cell survival at 0.05 ug/ml after 24 hrs by trypan blue exclusion test (reference value: 87 to 94%); assay type: cell-based, HEp-2; conditions: read-out: Survival
[7] = Cytotoxicity against human Hep2 cells assessed as cell survival after 24 hrs by trypan blue exclusion method; assay type: cell-based, HEp-2
In short: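 Hep2 cells grown in DMEM with 10% FBS and 1% streptomycin-penicillin at 37 °C, 5% CO2, used at 60-70% confluency. Seeded at 1 x 10^5/mL and exposed 24 h to five concentrations (0.05-100 µg/mL), DMSO ≤0.5%. Controls: medium alone, DMSO, 1 mM nitroprusside. Cells scraped, recovered 30 min, stained 1:1 with 0.4% Trypan blue, counted by two operators. Means of ≥3 independent experiments.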

[8] = Selectivity index, ratio of CC50 for human Hep2 cells to MIC for Candida glabrata; parameters: species or system HEp-2
In short: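 Ratio of CC50 from the 24 h Trypan blue assay on Hep2 cells to the MIC against C. glabrata from the 24 h, 37 °C Sabouraud broth microdilution.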

`C/C(CC(C)C)=N\N=C1/SCC(=O)N1Cc1cccc2ccccc12` gave an MIC (Staphylococcus aureus) greater than 256 µg/mL, an MIC (Staphylococcus warneri) greater than 256 µg/mL and an MIC (Enterococcus faecalis) greater than 256 µg/mL. The MIC [1] was greater than 256 µg/mL, the MIC (Escherichia coli) was greater than 256 µg/mL and the MIC (Proteus mirabilis) was greater than 256 µg/mL. For the same molecule, the MIC (Enterobacter sp.) was greater than 256 µg/mL, the MIC (Klebsiella oxytoca) was greater than 256 µg/mL and the MIC (Candida albicans) was 4 µg/mL (≈ 11.3 µM). The MIC (Nakaseomyces glabratus) was 1 µg/mL (≈ 2.83 µM), the MIC (Candida tropicalis) was 64 µg/mL (≈ 181 µM) and the MIC (Pichia kudriavzevii) was 2 µg/mL (≈ 5.66 µM). It also gave an MIC (Candida parapsilosis) of 2 µg/mL (≈ 5.66 µM), an MIC ([Candida] sake) of 4 µg/mL (≈ 11.3 µM) and a viability at 24 h, 100 ug/ml [2] of 46%. It also gave a viability at 24 h, 50 ug/ml [3] of 73.6%, a viability at 24 h, 5 ug/ml [4] of 87.5% and a viability at 24 h, 0.5 ug/ml [5] of 91%. For the same molecule, the viability at 24 h, 0.05 ug/ml [6] was 93.2%, the CC50 at 24 h [7] was 95 µg/mL (≈ 269 µM) and the “Selectivity Index” value [8] was 95.
`C/C(CC(C)C)=N\N=C1/SCC(=O)N1CN1C(=O)c2ccccc2C1=O` showed an MIC (Staphylococcus aureus) greater than 256 µg/mL, an MIC (Staphylococcus warneri) greater than 256 µg/mL and an MIC (Enterococcus faecalis) greater than 256 µg/mL. For the same molecule, the MIC [1] was greater than 256 µg/mL, the MIC (Escherichia coli) was greater than 256 µg/mL and the MIC (Proteus mirabilis) was greater than 256 µg/mL. For the same molecule, the MIC (Enterobacter sp.) was greater than 256 µg/mL, the MIC (Klebsiella oxytoca) was greater than 256 µg/mL and the MIC (Candida albicans) was 2 µg/mL (≈ 5.37 µM). The MIC (Nakaseomyces glabratus) was 1 µg/mL (≈ 2.68 µM), the MIC (Candida tropicalis) was 64 µg/mL (≈ 172 µM) and the MIC (Pichia kudriavzevii) was 2 µg/mL (≈ 5.37 µM). For the same molecule, the MIC (Candida parapsilosis) was 2 µg/mL (≈ 5.37 µM), the MIC ([Candida] sake) was 2 µg/mL (≈ 5.37 µM) and the viability at 24 h, 100 ug/ml [2] was 47%. It also gave a viability at 24 h, 50 ug/ml [3] of 79%, a viability at 24 h, 5 ug/ml [4] of 90% and a viability at 24 h, 0.5 ug/ml [5] of 92.8%. The viability at 24 h, 0.05 ug/ml [6] was 94%, the CC50 at 24 h [7] was 99 µg/mL (≈ 266 µM) and the “Selectivity Index” value [8] was 99.
